Test results reported in ChEMBL document CHEMBL1123124, “New antihistaminic N-heterocyclic 4-piperidinamines. 2. Synthesis and antihistaminic activity of 1-[(4-fluorophenyl)methyl]-N-(4-piperidinyl)-1H-benzimidazol-2-a mines” (1985).

Legend:
Rattus norvegicus [1] = test: In vivo antihistaminic activity using compound 48/80 induced lethality test in rat 2 hr after oral administration; format: functional
Procedure, shortened: (§1)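 Protection was survival for 4 h after challenge. ED50 with confidence limits was calculated by Finney from five rats per dose and at least three doses of a geometric series (0.0025–40 mg/kg). Estimated ED50 used at least two rats per dose.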

Rattus norvegicus [2] = test: Inhibition of serotonin skin reaction in rat after 2 hr of oral administration.; format: functional
Procedure, shortened: (§2)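 Test compound or solvent given orally to rats 2 h before four intradermal injections into clipped back: two of 50 μL histamine dihydrochloride (1 mg/mL in saline), two of 50 μL serotonin (2 μg/mL in saline). Then iv 0.5 mL of 0.5% trypan blue. Bluing of skin reactions scored 30 min later.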

Rattus norvegicus [3] = test: Inhibition of mydriatic activity in rat after 2 hr of oral administration; format: functional
Rattus norvegicus [4] = test: Inhibition of histamine skin reaction in rat after 2 hr of oral administration.; format: functional; procedure, shortened: as §2
Rattus norvegicus [5] = test: In vivo antihistaminic activity using compound 48/80 induced lethality test in rat after 2 hr of subcutaneous administration; format: functional; conditions: sc; procedure, shortened: as §1
Rattus norvegicus [6] = test: Inhibition of serotonin skin reaction in rat after 2 hr of oral administration; format: functional; procedure, shortened: as §2
Cavia porcellus [7] = test: In vivo histamine induced lethality after 8 hours of iv administration in guinea pig; format: functional
Rattus norvegicus [8] = test: Inhibition of histamine skin reaction in rat after 2 hr of oral administration; format: functional; procedure, shortened: as §2
Cavia porcellus [9] = test: In vivo histamine induced lethality after 3 hours of iv administration in guinea pig; format: functional
Rattus norvegicus [10] = test: In vivo antihistaminic activity using compound 48/80 induced lethality test in rat after 2 hr of oral administration; format: functional; procedure, shortened: as §1
Cavia porcellus [11] = test: In vivo histamine induced lethality after 48 hours of iv administration in guinea pig; format: functional
Procedure, shortened: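 Male albino guinea pigs (280–360 g) were dosed orally 3, 24, 48 or 96 h before an iv challenge with histamine dihydrochloride (1.25 mg/kg). Protection was survival at 1 h. Doses rose in 2-fold steps from 0.0025 mg/kg, with at least three doses and 4–6 animals per dose and time point. PD50 with confidence limits was computed by Finney.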

Rattus norvegicus [12] = test: Inhibition of mydriatic activity in rat after 2 hr of oral administration.; format: functional
Cavia porcellus [13] = test: In vivo histamine induced lethality after 24 hours of iv administration in guinea pig; format: functional
Rattus norvegicus [14] = test: Inhibition of mydriatic activity in rat after 2 hr of intraperitoneal administration.; format: functional; conditions: ip
Rattus norvegicus [15] = test: Inhibition of histamine skin reaction in rat after 2 hr of subcutaneous administration.; format: functional; conditions: sc
Rattus norvegicus [16] = test: Inhibition of serotonin skin reaction in rat after 2 hr of subcutaneous administration.; format: functional; conditions: sc
Rattus norvegicus [17] = test: In vivo antihistaminic activity using compound 48/80 induced lethality test after 1 hr of subcutaneous administration in rat; format: functional; conditions: sc; procedure, shortened: as §1
Cavia porcellus [18] = test: In vivo histamine induced lethality after 96 hours of iv administration in guinea pig; format: functional
Rattus norvegicus [19] = test: In vivo antihistaminic activity using compound 48/80 induced lethality test in rat after 2 hr of oral administration.; format: functional; procedure, shortened: as §1
Rattus norvegicus [20] = test: In vivo antihistaminic activity using compound 48/80 induced lethality test in rat after 2 hr of oral administration; C represents estimated ED50 values used whenever possible for comparison of relative potencies; format: functional, organism-based
Procedure, shortened: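 Protection = survival 4 h after challenge. ED50 (dose giving 50% survival) calculated with confidence limits by Finney, five animals per dose, at least three doses from geometric series 0.0025–40.0 mg/kg. Estimated ED50 values based on at least two animals per dose.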

Rattus norvegicus [21] = test: In vivo antihistaminic activity using compound 48/80 induced lethality test in rat after 2 hr( oral administration); format: functional; procedure, shortened: as §1
Rattus norvegicus [22] = test: Inhibition of mydriatic activity in rat after 2 hr of intraperitoneal administration; format: functional; conditions: ip

Structure (SMILES)	ED50 (Cavia porcellus [7])	ED50 (Cavia porcellus [9])	ED50 (Rattus norvegicus [10])	ED50 (Cavia porcellus [11])	ED50 (Rattus norvegicus [12])	ED50 (Cavia porcellus [13])	ED50 (Rattus norvegicus [15])	ED50 (Rattus norvegicus [16])	ED50 (Rattus norvegicus [17])	ED50 (Cavia porcellus [18])	other results
COc1ccc(CN(CCN(C)C)c2ccccn2)cc1 [PYRILAMINE]											ED50 (Rattus norvegicus [1]): 56.6 mg/kg; ED50 (Rattus norvegicus [2]): > 40 mg/kg; ED50 (Rattus norvegicus [3]): 56.5 mg/kg; ED50 (Rattus norvegicus [4]): > 40 mg/kg
CN1CCC(=C2c3ccccc3CCc3cccnc32)CC1 [AZATADINE]	0.06 mg/kg	0.014 mg/kg	0.48 mg/kg	> 2.5 mg/kg	5.39 mg/kg						ED50 (Rattus norvegicus [5]): 0.049 mg/kg; ED50 (Rattus norvegicus [6]): 18.8 mg/kg; ED50 (Rattus norvegicus [8]): 0.77 mg/kg
Br.OCCN1CCC(Nc2nc3ccccc3n2Cc2ccc(F)cc2)CC1	0.07 mg/kg	0.04 mg/kg	0.63 mg/kg	0.3 mg/kg		0.09 mg/kg	0.08 mg/kg	> 0.63 mg/kg	0.04 mg/kg	2.15 mg/kg	ED50 (Rattus norvegicus [14]): > 40 mg/kg
Oc1ccc(CCN2CCC(Nc3nc4ccccc4n3Cc3ccc(F)cc3)CC2)cc1 [DESMETHEYLASTEMIZOLE]	0.08 mg/kg	0.19 mg/kg	0.1 mg/kg	0.12 mg/kg		0.06 mg/kg	0.08 mg/kg	≥ 0.63 mg/kg	0.16 mg/kg	0.27 mg/kg	ED50 (Rattus norvegicus [14]): > 40 mg/kg
Fc1ccc(Cn2c(NC3CCN(CCc4ccccc4)CC3)nc3ccc(F)cc32)cc1									1.25 mg/kg		ED50 (Rattus norvegicus [19]): 0.63 mg/kg
O=[N+]([O-])c1ccc(CCN2CCC(Nc3nc4ccccc4n3Cc3ccc(F)cc3)CC2)cc1									> 2.5 mg/kg		ED50 (Rattus norvegicus [20]): Estimated ED50 values used whenever possible
Fc1ccc(Cn2c(NC3CCN(CCc4ccccc4)CC3)nc3cc(F)ccc32)cc1									1.25 mg/kg		ED50 (Rattus norvegicus [19]): > 2.5 mg/kg
CN1CCC(=C2c3ccccc3C=Cc3ccccc32)CC1 [CYPROHEPTADINE]	0.88 mg/kg	0.08 mg/kg			9.36 mg/kg	> 2.5 mg/kg					ED50 (Rattus norvegicus [21]): 1.13 mg/kg; ED50 (Rattus norvegicus [2]): 2.35 mg/kg; ED50 (Rattus norvegicus [4]): 0.89 mg/kg
COc1ccc(CCN2CCC(Nc3nc4ccccc4n3Cc3ccc(F)cc3)CC2)cc1 [ASTEMIZOLE]	0.17 mg/kg	0.33 mg/kg	0.11 mg/kg	0.04 mg/kg	> 160 mg/kg	0.07 mg/kg	0.15 mg/kg	> 2.5 mg/kg	0.11 mg/kg	0.19 mg/kg	ED50 (Rattus norvegicus [6]): 14.2 mg/kg; ED50 (Rattus norvegicus [8]): 0.13 mg/kg; ED50 (Rattus norvegicus [22]): > 40 mg/kg
